Measured values of several laboratories.
Lines come from different studies, so protocols differ.
Observed: cell growth or viability

| SMILES | cell line | assay | conditions | measurement | value |
| --- | --- | --- | --- | --- | --- |
| C=CC(=O)NC1CCN(c2ncc3ncnc(Nc4ccc(Oc5ccc6c(c5)ncn6C)c(C)c4)c3n2)CC1 | LS-411N | – | – | EC50 | 11.6 nM |
| COc1ccc(CNC[C@](O)(COCc2ccc(OC)cc2)[C@@H]2CC[C@@H](C)C[C@H]2OCc2ccc(OC)cc2)cc1 | HeLa | MTT | 10 µM, 72 h | inhibition | 96.9% |
| O=C(C=Cc1ccccc1)Nc1cc(-c2ccnc(N3CCC(O)CC3)c2)ccn1 | HeLa | MTT | 5 µM | inhibition | 75.2% |
| C[C@@H]1CC[C@@H]([C@](C)(O)Cn2cnc3ccccc32)[C@H](OCc2ccccc2)C1 | HeLa | MTT | 10 µM, 72 h | inhibition | 32.1% |
| Cc1cccc(/C=C/C(=O)Nc2cccc(-c3ccnc(N4CCC(O)CC4)c3)c2)c1 | HeLa | MTT | 5 µM | inhibition | 54.9% |
| Cc1nc(Nc2ccc3c(c2)CC(=O)N3)c2ccccc2n1 | H22 | MTT | – | IC50 | 10400 nM |
| O=C(C=Cc1ccccc1)Nc1cccc(-c2ccnc(N3CCOCC3)c2)c1 | HeLa | MTT | 5 µM | inhibition | 28.4% |
| COc1cc2ncnc(Nc3ccc4c(c3)/C(=C/c3cccc(Cl)c3)C(=O)N4C)c2cc1OC | H22 | MTT | – | IC50 | 3840 nM |
| C=C(COCc1ccc(OC)cc1)[C@@H]1CC[C@@H](C)C[C@H]1OCc1ccc(OC)cc1 | HeLa | MTT | 10 µM, 72 h | inhibition | 39.2% |
| O=C(C=Cc1cccc(F)c1)Nc1cc(-c2ccnc(N3CCC(O)CC3)c2)ccn1 | HeLa | MTT | 5 µM | inhibition | 82.7% |
| Cc1nc(Nc2ccc3c(c2)/C(=C/c2ccccc2Cl)C(=O)N3)c2ccccc2n1 | H22 | MTT | – | IC50 | 2140 nM |
| COc1ccc(CNC[C@@](C)(O)[C@@H]2CC[C@@H](C)C[C@H]2OCc2ccccc2)cc1 | HeLa | MTT | 30 µM, 72 h | inhibition | 98.9% |
| Cc1nc(N(Cc2ccccc2)c2ccc3c(c2)/C(=C/c2ccccc2)C(=O)N3Cc2ccccc2)c2ccccc2n1 (mixture of isomers) | H22 | MTT | – | IC50 | 880 nM |
| Cc1c(C(=O)O)ccc2c3n(nc12)[C@@H]1[C@H](C3)N(CC2CC2)[C@@]2(C(=O)Nc3cc(Cl)ccc32)[C@H]1c1cccc(Cl)c1F | U2OS | – | – | GI50 | > 90 nM |
| COc1cccc(CNC[C@@](C)(O)[C@@H]2CC[C@@H](C)C[C@H]2OCc2ccccc2)c1 | HeLa | MTT | 30 µM, 72 h | inhibition | 97.9% |
| O=C(/C=C/c1ccc(F)cc1)Nc1cc(-c2ccnc(N3CCC(O)CC3)c2)ccn1 | HeLa | MTT | 5 µM | inhibition | 81.5% |
| CCN1[C@@H](C(=O)NC23CCC(C(=O)O)(CC2)CC3)[C@H](c2cccc(Cl)c2F)[C@]2(C(=O)Nc3cc(Cl)ccc32)C12CCCCC2 | U2OS | resazurin | 72 h | GI50 | 703 nM |
| COc1ccc(COC[C@@](O)(CNCc2ccc(F)cc2)[C@@H]2CC[C@@H](C)C[C@H]2OCc2ccc(OC)cc2)cc1 | HeLa | MTT | 10 µM, 72 h | inhibition | 95% |
| Cc1cccc(/C=C/C(=O)Nc2cc(-c3ccnc(N4CCC(O)CC4)c3)ccn2)c1 | HeLa | MTT | 5 µM | inhibition | 74.2% |
